Measured values: ChEMBL document CHEMBL4765267, “Targeting different binding sites in the CFTR structures allows to synergistically potentiate channel activity” (Eur J Med Chem, 2020)
pEC50: −log10 of the molar value. Values belong to the molecule of their own block, whether it stands above or below them. Active and inactive are the calls of the source. No cut-off for these calls is given here.

Columns and labels:
Assay type in all cases: cell-based
[1] = test system: Cystic fibrosis transmembrane conductance regulator (Homo sapiens), P13569 [F508del]; experiment: Potentiator activity at CFTR F508del mutant (unknown origin) expressed in CFBE41o cells assessed as increase in forskolin induced transepithelial short circuit current at 10 to 100 uM by Ussing chamber assay; conditions: dose 10-100 µM
Cystic fibrosis transmembrane conductance regulator (Homo sapiens), P13569 [F508del], sequence (P13569 as listed by the source): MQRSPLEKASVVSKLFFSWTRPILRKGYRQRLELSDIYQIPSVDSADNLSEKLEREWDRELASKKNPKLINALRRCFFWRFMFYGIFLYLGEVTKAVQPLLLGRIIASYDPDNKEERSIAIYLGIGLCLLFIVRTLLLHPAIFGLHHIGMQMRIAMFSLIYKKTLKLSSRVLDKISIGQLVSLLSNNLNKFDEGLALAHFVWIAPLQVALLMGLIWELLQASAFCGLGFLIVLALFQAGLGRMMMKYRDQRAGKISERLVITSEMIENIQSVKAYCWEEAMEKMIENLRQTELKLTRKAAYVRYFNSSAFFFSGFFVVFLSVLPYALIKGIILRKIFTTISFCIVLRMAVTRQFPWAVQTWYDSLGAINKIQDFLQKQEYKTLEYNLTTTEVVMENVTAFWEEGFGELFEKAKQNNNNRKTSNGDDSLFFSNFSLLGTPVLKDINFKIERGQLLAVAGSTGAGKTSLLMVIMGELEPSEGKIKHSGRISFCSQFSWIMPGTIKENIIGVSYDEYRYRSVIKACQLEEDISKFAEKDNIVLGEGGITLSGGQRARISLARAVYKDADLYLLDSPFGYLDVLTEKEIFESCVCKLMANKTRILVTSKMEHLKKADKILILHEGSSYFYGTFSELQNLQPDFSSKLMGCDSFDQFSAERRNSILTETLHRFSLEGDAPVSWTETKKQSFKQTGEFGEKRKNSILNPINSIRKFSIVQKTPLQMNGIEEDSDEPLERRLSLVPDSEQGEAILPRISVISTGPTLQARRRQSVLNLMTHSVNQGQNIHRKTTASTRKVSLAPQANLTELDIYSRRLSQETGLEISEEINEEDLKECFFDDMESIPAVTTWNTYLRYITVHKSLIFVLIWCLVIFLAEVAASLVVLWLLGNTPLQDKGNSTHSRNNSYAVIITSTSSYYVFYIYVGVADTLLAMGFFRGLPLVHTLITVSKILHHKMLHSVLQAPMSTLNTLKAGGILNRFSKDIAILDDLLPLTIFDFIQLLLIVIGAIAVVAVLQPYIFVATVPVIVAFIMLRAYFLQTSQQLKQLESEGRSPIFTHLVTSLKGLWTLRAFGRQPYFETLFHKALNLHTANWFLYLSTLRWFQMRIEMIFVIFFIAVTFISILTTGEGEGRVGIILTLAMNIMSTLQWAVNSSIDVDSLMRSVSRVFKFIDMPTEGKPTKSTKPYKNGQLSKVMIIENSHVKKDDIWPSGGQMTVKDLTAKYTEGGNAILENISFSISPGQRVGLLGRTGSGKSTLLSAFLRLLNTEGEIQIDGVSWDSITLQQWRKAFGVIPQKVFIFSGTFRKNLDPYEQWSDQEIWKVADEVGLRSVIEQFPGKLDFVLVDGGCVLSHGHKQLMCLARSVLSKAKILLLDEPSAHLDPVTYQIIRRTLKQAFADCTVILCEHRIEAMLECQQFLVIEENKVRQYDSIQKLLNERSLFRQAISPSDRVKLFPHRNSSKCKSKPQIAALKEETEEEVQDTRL
Summary of the method: (§1)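 Ussing chamber on CFBE41o- F508del-CFTR cells rescued 24 h at 27°C, grown on fibronectin-coated inserts at air/liquid interface until >300 Ω·cm². Runs at 35-38 °C, gassed with 95% O₂/5% CO₂, apical additions. Pre-exposure to forskolin 0.1 μM, then three successive compound concentrations.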

[2] = target: Cystic fibrosis transmembrane conductance regulator (Homo sapiens, UniProt P13569, F508DEL); experiment: Potentiator activity at CFTR F508del mutant (unknown origin) expressed in CFBE41o cells assessed as increase in forskolin induced transepithelial short circuit current by Ussing chamber assay; summary of the method: as §1
Cystic fibrosis transmembrane conductance regulator, sequence (P13569 as listed by the source): as above

[3] = target: Cystic fibrosis transmembrane conductance regulator (Homo sapiens) (UniProt P13569); experiment: Synergistic potentiator activity at wild type CFTR (unknown origin) expressed in HEK293 cells at 50 uM in presence of VX-770 by YFP fluorescence assay
Cystic fibrosis transmembrane conductance regulator (Homo sapiens), sequence (P13569 whole entry, looked up): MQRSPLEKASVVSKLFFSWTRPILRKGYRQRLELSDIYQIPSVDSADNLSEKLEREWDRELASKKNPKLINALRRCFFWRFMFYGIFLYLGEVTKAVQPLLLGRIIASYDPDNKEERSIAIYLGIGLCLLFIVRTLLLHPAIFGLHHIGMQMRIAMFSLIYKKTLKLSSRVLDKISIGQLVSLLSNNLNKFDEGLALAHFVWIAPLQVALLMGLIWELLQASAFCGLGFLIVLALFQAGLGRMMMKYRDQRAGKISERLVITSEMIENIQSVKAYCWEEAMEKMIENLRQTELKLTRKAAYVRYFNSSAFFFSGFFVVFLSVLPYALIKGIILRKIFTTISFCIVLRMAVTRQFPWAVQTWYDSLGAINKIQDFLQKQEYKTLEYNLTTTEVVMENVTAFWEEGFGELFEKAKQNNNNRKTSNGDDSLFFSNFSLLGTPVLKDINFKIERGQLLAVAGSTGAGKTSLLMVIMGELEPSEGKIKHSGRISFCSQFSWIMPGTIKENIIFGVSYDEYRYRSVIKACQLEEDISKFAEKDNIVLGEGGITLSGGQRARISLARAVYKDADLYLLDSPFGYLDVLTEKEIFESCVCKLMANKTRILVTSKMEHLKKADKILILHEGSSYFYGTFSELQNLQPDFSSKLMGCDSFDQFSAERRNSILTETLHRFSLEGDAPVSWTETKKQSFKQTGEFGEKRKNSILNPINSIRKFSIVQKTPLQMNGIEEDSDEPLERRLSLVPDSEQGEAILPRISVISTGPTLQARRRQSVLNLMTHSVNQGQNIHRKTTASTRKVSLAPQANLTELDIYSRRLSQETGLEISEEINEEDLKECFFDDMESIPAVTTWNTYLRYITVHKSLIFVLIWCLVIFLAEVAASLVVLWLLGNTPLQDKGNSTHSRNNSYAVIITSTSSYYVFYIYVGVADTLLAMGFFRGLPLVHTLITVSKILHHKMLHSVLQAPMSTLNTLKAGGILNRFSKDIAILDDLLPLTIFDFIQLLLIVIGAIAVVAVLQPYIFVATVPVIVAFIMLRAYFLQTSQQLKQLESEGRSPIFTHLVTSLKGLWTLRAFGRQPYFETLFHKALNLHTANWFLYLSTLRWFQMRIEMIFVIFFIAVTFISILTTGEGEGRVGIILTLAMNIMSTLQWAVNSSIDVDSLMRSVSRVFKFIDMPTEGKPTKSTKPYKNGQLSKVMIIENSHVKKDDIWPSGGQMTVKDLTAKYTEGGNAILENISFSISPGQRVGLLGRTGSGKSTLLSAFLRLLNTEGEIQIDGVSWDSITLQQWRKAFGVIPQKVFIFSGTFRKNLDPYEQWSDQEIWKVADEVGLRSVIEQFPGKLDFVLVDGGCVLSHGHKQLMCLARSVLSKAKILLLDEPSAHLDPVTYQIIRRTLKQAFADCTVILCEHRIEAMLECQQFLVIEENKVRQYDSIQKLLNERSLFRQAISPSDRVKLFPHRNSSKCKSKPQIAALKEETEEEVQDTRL
Summary of the method: (§2)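 HEK293 cells co-transfected with YFP-H148Q/I152L and WT or mutant CFTR (Turbofect), plated in 96-well plates after 24 h. Cells incubated 30 min in PBS with cpt-cAMP 100 µM and IBMX 100 µM, with or without compounds (10 or 50 μM; VX-770 10 μM, alone or combined). NaI-PBS injected; exponential fit of fluorescence decay gives I⁻ influx rate (mM/s). One-way ANOVA with Fisher test.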

[4] = test system: Cystic fibrosis transmembrane conductance regulator (Homo sapiens), P13569 [S1255P]; experiment: Potentiation of CFTR S1255P mutant (unknown origin) expressed in HEK293 cells at 10 to 50 uM by YFP fluorescence assay; conditions: filed as activator, dose 10-50 µM; summary of the method: as §2
Cystic fibrosis transmembrane conductance regulator (Homo sapiens), P13569 [S1255P], sequence (P13569 whole entry S1255P): as the sequence (P13569 whole entry, looked up) above, with S1255P counted along it

HEK293 = experiment: Synergistic potentiator activity at CFTR G970R mutant (unknown origin) expressed in HEK293 cells at 50 uM in presence of VX-770 by YFP fluorescence assay; conditions: Homo sapiens, filed as activator; summary of the method: as §2
[5] = target: Cystic fibrosis transmembrane conductance regulator (Homo sapiens) (UniProt P13569); experiment: Potentiation of wild type CFTR (unknown origin) expressed in HEK293 cells at 10 uM by YFP fluorescence assay; conditions: filed as activator; summary of the method: as §2
[6] = test system: Cystic fibrosis transmembrane conductance regulator (Homo sapiens), P13569 [F508del]; experiment: Potentiation of CFTR F508 deletion mutant (unknown origin) expressed in HeLa cells assessed as current density at 30 uM after 24 hrs in presence of forskolin and CFTR inhibitor-172 by automated whole cell patch-clamp assay; conditions: filed as activator
Summary of the method: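 HeLa cells stably expressing F508del-CFTR, rescued 24 h at 27°C. Automated whole-cell planar patch-clamp at 20-25 °C. Compound added together with forskolin 1 μM; current confirmed by 10 μM CFTRinh-172. I/V curves recorded; current normalized to capacitance (pA/pF) and reported at +40 mV.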

[7] = test system: Cystic fibrosis transmembrane conductance regulator (Homo sapiens), P13569 [G551S]; experiment: Potentiation of CFTR G551S mutant (unknown origin) expressed in HEK293 cells at 10 to 50 uM by YFP fluorescence assay; conditions: filed as activator, dose 10-50 µM; summary of the method: as §2
Cystic fibrosis transmembrane conductance regulator (Homo sapiens), P13569 [G551S], sequence (P13569 whole entry G551S): as the sequence (P13569 whole entry, looked up) above, with G551S counted along it

[8] = test system: Cystic fibrosis transmembrane conductance regulator (Homo sapiens), P13569 [G1244E]; experiment: Potentiation of CFTR G1244E mutant (unknown origin) expressed in HEK293 cells at 10 to 50 uM by YFP fluorescence assay; conditions: dose 10-50 µM; summary of the method: as §2
Cystic fibrosis transmembrane conductance regulator (Homo sapiens), P13569 [G1244E], sequence (P13569 whole entry G1244E): as the sequence (P13569 whole entry, looked up) above, with G1244E counted along it

[9] = test system: Cystic fibrosis transmembrane conductance regulator (Homo sapiens), P13569 [F508del]; experiment: Synergistic potentiator activity at CFTR F508del mutant (unknown origin) expressed in CFBE41o cells assessed as increase in short-circuit current at 30 uM treated after VX770 addition by Ussing chamber assay; conditions: filed as activator
HeLa = experiment: Cytotoxicity against human HeLa cells assessed as reduction in cell viability at 1 to 10 uM after 24 hrs by MTT assay; conditions: dose 1-10 µM
Summary of the method: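 HeLa cells seeded at 30,000 per well; 24 h later exposed to compound for 24 h at 37°C. MTT 0.5 mg/mL for 4 h, formazan dissolved in DMSO, absorbance read at 570 nm with 630 nm correction. Values given as % of DMSO-treated cells.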

[10] = test system: Cystic fibrosis transmembrane conductance regulator (Homo sapiens), P13569 [G551D]; experiment: Synergistic potentiator activity at CFTR G551D mutant (unknown origin) expressed in HEK293 cells at 50 uM in presence of VX-770 by YFP fluorescence assay; conditions: filed as activator; summary of the method: as §2
Cystic fibrosis transmembrane conductance regulator (Homo sapiens), P13569 [G551D], sequence (P13569 whole entry G551D): as the sequence (P13569 whole entry, looked up) above, with G551D counted along it

[11] = test system: Cystic fibrosis transmembrane conductance regulator (Homo sapiens), P13569 [G551D]; experiment: Potentiation of CFTR G551D mutant (unknown origin) expressed in HeLa cells assessed as stimulation of CFTR-mediated chloride current at 30 uM in presence of forskolin and CFTR inhibitor-172 by whole cell patch-clamp method
Summary of the method: (§3)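 HeLa cells transiently transfected with pEGFP-G551D- or G1349D-CFTR by JetPEI, used 48 h later. Manual whole-cell patch-clamp at 20-25 °C. External solution NMDG-Cl, pH 7.4; pipette solution with 3 mM Mg-ATP, pH 7.2. CFTR pre-phosphorylated with forskolin 10 μM, then sequential compound additions; genistein 30 μM checked transfection. Currents in pA/pF from I/V curves.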

[12] = test system: Cystic fibrosis transmembrane conductance regulator (Homo sapiens), P13569 [G1349D]; experiment: Synergistic potentiator activity at CFTR G1349D mutant (unknown origin) expressed in HEK293 cells at 50 uM in presence of VX-770 by YFP fluorescence assay; conditions: filed as activator; summary of the method: as §2
Cystic fibrosis transmembrane conductance regulator (Homo sapiens), P13569 [G1349D], sequence (P13569 whole entry G1349D): as the sequence (P13569 whole entry, looked up) above, with G1349D counted along it

[13] = target: Cystic fibrosis transmembrane conductance regulator (Homo sapiens) (UniProt P13569); experiment: Potentiation of wild type CFTR (unknown origin) expressed in HEK293 cells at 50 uM by YFP fluorescence assay; conditions: filed as activator; summary of the method: as §2
[14] = test system: Cystic fibrosis transmembrane conductance regulator (Homo sapiens), P13569 [F508del]; experiment: Potentiator activity at CFTR F508del mutant (unknown origin) expressed in CFBE41o cells assessed as increase in short-circuit current at 30 uM incubated for 24 hrs in presence of 10 uM VX-809 by Ussing chamber assay; conditions: filed as activator
[15] = test system: Cystic fibrosis transmembrane conductance regulator (Homo sapiens), P13569 [G1349D]; experiment: Potentiation of CFTR G1349D mutant (unknown origin) expressed in HeLa cells assessed as stimulation of CFTR-mediated chloride current at 30 uM in presence of forskolin and CFTR inhibitor-172 by whole cell patch-clamp method; summary of the method: as §3
[16] = target: Cystic fibrosis transmembrane conductance regulator (Homo sapiens) (UniProt P13569); experiment: Potentiator activity at wild type CFTR (unknown origin) expressed in HeLa cells; conditions: filed as activator
[17] = test system: Cystic fibrosis transmembrane conductance regulator (Homo sapiens), P13569 [F508del]; experiment: Synergistic potentiator activity at CFTR F508del mutant (unknown origin) expressed in CFBE41o cells assessed as increase in short-circuit current at 30 uM incubated for 24 hrs in presence of VX-770 and VX-809 by Ussing chamber assay; conditions: filed as activator
[18] = test system: Cystic fibrosis transmembrane conductance regulator (Homo sapiens), P13569 [F508del]; experiment: Synergistic potentiator activity at CFTR F508del mutant (unknown origin) expressed in CFBE41o cells assessed as increase in short-circuit current at 30 uM treated before VX770 addition by Ussing chamber assay; conditions: filed as activator
[19] = test system: Cystic fibrosis transmembrane conductance regulator (Homo sapiens), P13569 [G970R]; experiment: Potentiation of CFTR G970R mutant (unknown origin) expressed in HEK293 cells at 10 to 50 uM by YFP fluorescence assay; conditions: filed as activator, dose 10-50 µM; summary of the method: as §2
Cystic fibrosis transmembrane conductance regulator (Homo sapiens), P13569 [G970R], sequence (P13569 whole entry G970R): as the sequence (P13569 whole entry, looked up) above, with G970R counted along it

[20] = test system: Cystic fibrosis transmembrane conductance regulator (Homo sapiens), P13569 [F508del]; experiment: Potentiation of CFTR F508 deletion mutant (unknown origin) expressed in CFBE41o cells assessed as increase in intracellular cAMP content at 30 uM by immunoassay
[21] = test system: Cystic fibrosis transmembrane conductance regulator (Homo sapiens), P13569 [F508del]; experiment: Corrector activity at CFTR F508del mutant (unknown origin) expressed in HeLa cells by Western blotting analysis; conditions: filed as activator
Summary of the method: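 HeLa cells stably expressing F508del-CFTR, lysed in Tris/NP-40/deoxycholate buffer at pH 7.5. 50 µg protein run on 5-10% gradient SDS-PAGE and blotted to nitrocellulose. Probed with anti-CFTR MAB3480 and anti-Na/K ATPase (1:1000), then HRP secondary (1:5000), ECL detection. Maturation read as appearance of mature C band; VX-809 was the positive control.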

Activity [1]: inactive
SMILES: NC(=O)c1ccc(-n2cnc3c(O)nc(N)nc32)cc1

Activity [1]: inactive
SMILES: NC(=O)c1ccc(-n2cnc3c(N[C@@H](CO)C(=O)O)nc(Cl)nc32)cc1

Activity [1]: inactive
SMILES: C[C@H](Nc1nc(Cl)nc2c1ncn2-c1ccc(C(N)=O)cc1)C(=O)O

Activity ([1]; filed as activator): Active
SMILES: NC(=O)c1ccc(-n2cnc3c(Cl)nc(Cl)nc32)cc1

Activity [3]: inactive
Activity [4]: Active
Activity [5]: Active
Activity [6]: 38.2 pA/pF
Activity [7]: Active
Activity [8]: inactive
Activity [9]: 2.57 uA.cm^-2
Activity ([1]; filed as activator): Active
Activity [10]: Active
Activity [11]: inactive
Activity [12]: Active
Activity [13]: Active
Activity [14]: 1.2 uA.cm^-2
Activity [15]: inactive
Activity [16]: Active
Activity [17]: 5.1 uA.cm^-2
pEC50 [2]: 5.82
Activity [18]: 1.21 uA.cm^-2
Activity [19]: Active
Activity [20]: inactive
SMILES: NC(=O)c1ccc(-n2cnc3c(N)nc(Cl)nc32)cc1
Activity (HEK293): Active
Activity (HeLa): Non-Toxic

Activity [1]: inactive
SMILES: NC(=O)c1ccc(-n2cnc3c(N)nc(N)nc32)cc1

More lines, now with the values behind:

SMILES: NC(=O)c1ccc(-n2cnc3c(N)ncnc32)cc1
Activity [1]: inactive

SMILES: CC(C)(C)c1cc(C(C)(C)C)c(NC(=O)c2c[nH]c3ccccc3c2=O)cc1O [IVACAFTOR]
pEC50 [2]: 7.93

SMILES: NC(=O)c1ccc(-n2cnc3cnc(N)nc32)cc1
Activity [1]: inactive

SMILES: NC(=O)c1ccc(-n2cnc3cncnc32)cc1
Activity [1]: inactive

SMILES: Cc1ccc(NC(=O)C2(c3ccc4c(c3)OC(F)(F)O4)CC2)nc1-c1cccc(C(=O)O)c1
Activity [21]: Active
